Four molecules from ChEMBL document CHEMBL1275433 (Antimicrob Agents Chemother, 2008) can be followed below.

Values after ≈ are worked out from the molar mass of the structure shown. Active and inactive are the calls of the source. The calls are words filed in the database; no cut-off is given here.

A short description of experiment [1]: Inhibition of Mycobacterium tuberculosis DNA gyrase GyrB/GyrA M74I and A83S mutant. The method, boiled down:
(§1)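 Enzyme unit: protein needed for 50% supercoiling of 0.4 μg relaxed pBR322 DNA in 1 h at 37°C. Wild-type and mutant enzymes assayed in parallel on the same day under identical conditions. Repeated two to four times; representative values reported.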

In experiment [2] the test system is Mycobacterium tuberculosis.
In experiment [3] the test system is Mycobacterium tuberculosis. This is another data set of the same source.
The subject of experiment [4] is Mycobacterium tuberculosis. The source holds these as a separate data set.
Experiment [5] relates to Mycobacterium tuberculosis. The source holds these as a separate data set.
Experiment [6] is described as follows: Inhibition of Mycobacterium tuberculosis DNA gyrase GyrB/GyrA S69V, A71G, E72D, T73V, M74I, N76K, A83S, S84A, I85V, F96W and P101M mutant. An outline of the steps:
as §1

Experiment [7] in a line: Inhibition of Mycobacterium tuberculosis DNA gyrase GyrA/GyrB N464S mutant gene. An outline of the steps:
as §1

The nature of experiment [8]: Inhibition of Mycobacterium tuberculosis DNA gyrase GyrA M74I and A83S mutant/GyrB R447K mutant gene. The method, boiled down:
as §1

Experiment [9] concerns Mycobacterium tuberculosis. The source holds these as a separate data set.
The subject of experiment [10] is Mycobacterium tuberculosis. The source holds these as a separate data set.
Experiment [11] has as its system Mycobacterium tuberculosis. This is another data set of the same source.
Experiment [12] relates to Mycobacterium tuberculosis. This is another data set of the same source.
The subject of experiment [13] is Mycobacterium tuberculosis. This is another data set of the same source.
In experiment [14] the test system is Mycobacterium tuberculosis. This is another data set of the same source.
The nature of experiment [15]: Inhibition of Mycobacterium tuberculosis DNA gyrase GyrA/GyrB R447K mutant gene. An outline of the steps: as §1
The nature of experiment [16]: Inhibition of Mycobacterium tuberculosis DNA gyrase GyrB/GyrA A83S, S84A, I85V, F96W and P101M mutant. The method, boiled down: as §1
A short description of experiment [17]: Inhibition of Mycobacterium tuberculosis DNA gyrase GyrB/GyrA M74I mutant. An outline of the steps: as §1
Experiment [18] is described as follows: Inhibition of Mycobacterium tuberculosis DNA gyrase GyrB/GyrA A83S, S84A and I85V mutant. The method, boiled down:
as §1

Experiment [19] is described as follows: Inhibition of Mycobacterium tuberculosis DNA gyrase GyrB/GyrA A83S mutant. The method, boiled down: as §1
The test system of experiment [20] is Mycobacterium tuberculosis. Nature of the experiment: Antimicrobial activity against Mycobacterium tuberculosis harboring DNA gyrase GyrB QRDR. Type of experiment: functional, organism-based.
Experiment [21] in a line: Inhibition of Mycobacterium tuberculosis DNA gyrase GyrA A83S mutant/GyrB R447K mutant gene. The method, boiled down:
as §1

Experiment [22] relates to Mycobacterium tuberculosis. Nature of the experiment: Antimicrobial activity against Mycobacterium tuberculosis harboring DNA gyrase GyrA QRDR. In kind it is functional, organism-based.

As a reminder, the IC50 is the concentration that inhibits the measured activity by half. Low readings indicate greater potency, high ones weaker potency. `COc1c(N2C[C@@H]3CCCN[C@@H]3C2)c(F)cc2c(=O)c(C(=O)O)cn(C3CC3)c12` [MOXIFLOXACIN]: the IC50 was 1 µM in [1]; “Not Active” in [6]; 7 µM in [7]; 2 µM in [8]; 1 µM in experiment [15]. Besides, the CC25 result in experiment [2], in [3] and in [10] was “inactive” in each case. Moreover, the CC25 in experiment [4] amounted to 3.5 µM; in experiment [5], 1 µM; in [9], 0.5 µM; in experiment [11] it was 1 µM; in experiment [12], 0.5 µM; in experiment [13], 0.5 µM. This molecule displayed a CC25 in [14] of 2.5 µM.
A word on the MIC50: it is the lowest concentration that inhibits either 50% of growth or 50% of the strains tested, depending on the study. On to `CC1COc2c(N3CCN(C)CC3)c(F)cc3c(=O)c(C(=O)O)cn1c23` (configuration not stated) [OFLOXACIN], for which the half-inhibitory concentration (IC50) in [16] is 7 µM; in [1], 3 µM; in experiment [17] it was 25 µM; in [6] it was “Not Active”; in experiment [18] it was 8 µM; in experiment [7], 20 µM. In addition, the IC50 in experiment [8] came out at 11 µM; in experiment [19], 7 µM; in [20], 10 µg/mL (≈ 27.7 µM); in [21], 4 µM; in [22], 10 µg/mL (≈ 27.7 µM); in experiment [15], 7 µM. Besides, the CC25 result in experiment [2], in [3] and in [10] was “inactive” throughout. The CC25 in experiment [4] was 14 µM; in experiment [5], 3 µM; in experiment [9], 1.5 µM; in experiment [11], 3 µM; in experiment [12] it was 0.5 µM; in experiment [13], 1.5 µM. The MIC50 in experiment [20] and in experiment [22] was 1 µg/mL (≈ 2.77 µM) each time.
On to `CCn1cc(C(=O)O)c(=O)c2cc(F)c(N3CCNCC3)nc21` [ENOXACIN], for which the IC50 was 16 µM in [16]; 9 µM in experiment [1]; over 160 µM in experiment [17]; “Not Active” in experiment [6]; 11 µM in experiment [18]; 16 µM in experiment [8]. Also, the IC50 in [19] was found to be 16 µM; in experiment [21], 19 µM; in [15], 23 µM.
As for `CCn1cc(C(=O)O)c(=O)c2ccc(C)nc21` [NALIDIXIC ACID], the IC50 in [16] was 1080 µM; in [1], 850 µM; in [17], 3450 µM; in experiment [6] it was “Not Active”; in [18], 2800 µM; in experiment [7], 4100 µM. For the same molecule, the IC50 in [8] amounted to 520 µM; in [19], 950 µM; in experiment [21] it was 850 µM; in experiment [15] it was 1080 µM.
